Data taken from ChEMBL document CHEMBL1127616, “Synthesis, structural characterization, and antitumor properties of a novel class of large-ring platinum(II) chelate complexes incorporating the cis-1,4-diaminocyclohexane ligand in a unique locked boat conformation” (J Med Chem, 1994).

How the values were obtained:
L1210 [1] = experiment: Tested for in vitro growth inhibition against murine leukemia cell L1210DACH; type: functional, cell-based; conditions: Mus musculus
L1210 [2] = experiment: Tested for in vitro growth inhibition against murine leukemia cell L1210DDP5; type: functional, cell-based; conditions: Mus musculus
L1210 [3] = experiment: Tested for in vivo weight change against murine L1210 leukemia at the dose of 5.0 mg/kg per injection in experiment 2; type: functional, organism-based; conditions: Mus musculus
How it was run: (§1)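 Leukemia life-span assays used CD2F1 (Balb/c × DBA/2F1) mice weighing 18–22 g. Cells were inoculated IP on day 0, and compounds in 0.9% saline were given IP, dosed by average cage weight. Weight change is the difference in mean group weight between the last and first treatment days.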

L1210 [4] = experiment: Tested for median life span against solid tumor L1210 Pt-resistant leukemia at 5.0 mg/kg per injection in experiment 2; type: functional, organism-based; conditions: Mus musculus
How it was run: (§2)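 CD2F1 mice weighing 18–22 g were inoculated IP with leukemia cells on day 0. Compounds in 0.9% saline were given IP in three injections, dosed by average cage weight, over a dose range from toxic to ineffective. Median life span was recorded, with cause of death assessed at necropsy and 60-day survivors counted as cured.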

L1210 [5] = experiment: Tested for the ratio of number of survivors / total number after 60 days at the dose of 6.0 mg/kg per injection against murine leukemia L1210 experiment 1; type: functional, organism-based; conditions: Mus musculus
How it was run: (§3)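 CD2F1 (Balb/c × DBA/2F1) mice, 18–22 g, randomized and inoculated IP with counted leukemia cells on day 0, then re-randomized. Three IP treatments, dissolved in 0.9% saline and dosed on average cage weight, with dose in mg/kg per injection across a full toxic-to-ineffective range. Median life span and %T/C were recorded. Survivors at 60 days were counted as cured and excluded from %T/C.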

L1210 [6] = experiment: Tested for in vivo weight change against murine L1210 Pt-resistant leukemia at the dose of 6.0 mg/kg per injection; type: functional, organism-based; conditions: Mus musculus; how it was run: as §1
L1210 [7] = experiment: Tested for in vitro growth inhibition against murine leukemia cell L1210PtR4; type: functional, cell-based; conditions: Mus musculus
L1210 [8] = experiment: Tested for median life span against solid tumor L1210 leukemia at 10 mg/kg per injection in experiment 2; type: functional, organism-based; conditions: Mus musculus; how it was run: as §2
L1210 [9] = experiment: Tested for median life span against solid tumor L1210 leukemia at 5.0 mg/kg per injection in experiment 2; type: functional, organism-based; conditions: Mus musculus; how it was run: as §2
L1210 [10] = experiment: Tested for in vitro growth inhibition against murine leukemia cell L1210S; type: functional, cell-based; conditions: Mus musculus
L1210 [11] = experiment: Tested for the ratio of treated and control against solid tumor murine L1210 leukemia 6.0 mg/kg per injection in experiment 1; T/C; type: functional, organism-based; conditions: Mus musculus
How it was run: (§4)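 Murine leukemia life span assay in CD2F1 (Balb/c × DBA/2F1) mice, 18–22 g, randomized, with IP tumor cell inoculation on day 0. Depending on the model, the inoculum was 1 × 10^4 cells with IP dosing on days 3, 7 and 11, or 1 × 10^6 cells with IP dosing on days 1, 5 and 9. Drug was given in 0.9% saline, mg/kg per injection, by average cage weight. Read-outs were median day of death and %T/C. Mice alive 60 days after treatment counted as cured and were excluded.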

Mus musculus [12] = experiment: Tested for median life span against solid tumor P388 Pt-resistant leukemia at 10 mg/kg per injection; type: functional, organism-based; how it was run: as §2
Mus musculus [13] = experiment: Tested for the ratio of number of survivors / total number after 60 days at the dose of 10 mg/kg per injection against murine P388 Pt-resistant leukemia; type: functional, organism-based; how it was run: as §3
Mus musculus [14] = experiment: Tested for in vivo weight change against murine P388 Pt-resistant leukemia at the dose of 10 mg/kg per injection; type: functional, organism-based; how it was run: as §1
Mus musculus [15] = experiment: Tested for in vivo weight change against murine P388 leukemia at the dose of 10 mg/kg per injection; type: functional, organism-based; how it was run: as §1
Mus musculus [16] = experiment: Tested for median life span against solid tumor P388 Pt-resistant leukemia at 5.0 mg/kg per injection; type: functional, organism-based; how it was run: as §4
Mus musculus [17] = experiment: Tested for median life span against solid tumor P388 leukemia at 5.0 mg/kg per injection; type: functional, organism-based; how it was run: as §4
Mus musculus [18] = experiment: Tested for the ratio of treated and control against solid tumor murine P388 Pt-resistant leukemia 10 mg/kg per injection; T/C; type: functional, organism-based; how it was run: as §4
P388 [19] = experiment: Tested for in vitro growth inhibition against murine leukemia cell P388Pt4; type: functional, cell-based; conditions: Mus musculus
P388 [20] = experiment: Tested for in vitro growth inhibition against murine leukemia cell P388S; type: functional, cell-based; conditions: Mus musculus
L1210 [21] = experiment: Tested for median life span against solid tumor L1210 Pt-resistant leukemia at 1.6 mg/kg per injection in experiment 2; type: functional, organism-based; conditions: Mus musculus; how it was run: as §2
L1210 [22] = experiment: Tested for in vivo weight change against murine L1210 Pt-resistant leukemia at the dose of 1.5 mg/kg per injection in experiment 1; type: functional, organism-based; conditions: Mus musculus; how it was run: as §1
L1210 [23] = experiment: Tested for in vivo weight change against murine L1210 leukemia at the dose of 2.5 mg/kg per injection in experiment 2; type: functional, organism-based; conditions: Mus musculus; how it was run: as §1
L1210 [24] = experiment: Tested for median life span against solid tumor L1210 leukemia at 2.5 mg/kg per injection in experiment 2; type: functional, organism-based; conditions: Mus musculus; how it was run: as §2
L1210 [25] = experiment: Tested for median life span against solid tumor L1210 leukemia at 3.0 mg/kg per injection in experiment 1; type: functional, organism-based; conditions: Mus musculus; how it was run: as §2
L1210 [26] = experiment: Tested for the ratio of treated and control against solid tumor murine L1210 Pt-resistant leukemia 1.5 mg/kg per injection in experiment 1; T/C; type: functional, organism-based; conditions: Mus musculus; how it was run: as §4
L1210 [27] = experiment: Tested for the ratio of treated and control against solid tumor murine L1210 Pt-resistant leukemia 1.6 mg/kg per injection in experiment 2; T/C; type: functional, organism-based; conditions: Mus musculus; how it was run: as §4
L1210 [28] = experiment: Tested for the ratio of treated and control against solid tumor murine L1210 leukemia 1.6 mg/kg per injection in experiment 2; T/C; type: functional, organism-based; conditions: Mus musculus; how it was run: as §4
Mus musculus [29] = experiment: Tested for the ratio of number of survivors / total number after 60 days at the dose of 2.3 mg/kg per injection against murine P388 Pt-resistant leukemia; type: functional, organism-based; how it was run: as §3
Mus musculus [30] = experiment: Tested for the ratio of treated and control tumor to reach 750 mg against murine solid tumor M5076 sarcoma 4.0 mg/kg per injection; type: functional, organism-based
How it was run: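 Solid tumor growth delay assay; B16 melanoma and M5076 sarcoma were run in B6C3F1 (C57BL/6 × C3HF1) mice of 18–22 g. Tumor fragments were implanted SC on day 0, then drug in 0.9% saline was given IP on days 1, 5, 9 or days 3, 7, 11, mg/kg per injection. T − C is the difference in days for treated and control tumors to reach 750 mg. Net log cell kill is tumor burden reduction during therapy. Cured mice were excluded.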

Mus musculus [31] = experiment: Tested for the ratio of treated and control tumor to reach 750 mg against murine solid tumor colon carcinoma 2.5 mg/kg per injection; type: functional, organism-based
Mus musculus [32] = experiment: Tested for in vivo weight change against murine B16 melanoma at the dose of 4.0 mg/kg per injection; type: functional, organism-based
How it was run: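 B6C3F1 (C57BL/6 × C3HF1) mice weighing 18–22 g received trocar tumor fragments SC on day 0. Compounds in 0.9% saline were given IP on a three-injection schedule, dosed by average cage weight. Weight change is the maximum treatment-related weight loss during the growth-delay assay.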

Mus musculus [33] = experiment: Tested for in vivo weight change against murine P388Pt-resistant leukemia at the dose of 2.3 mg/kg per injection; type: functional, organism-based; how it was run: as §1
Mus musculus [34] = experiment: Tested for median life span against solid tumor P388 Pt-resistant leukemia at 2.3 mg/kg per injection; type: functional, organism-based; how it was run: as §3
Mus musculus [35] = experiment: Tested for the ratio of number of survivors / total number after 60 days at the dose of 3.7 mg/kg per injection against murine P388 Pt-resistant leukemia; type: functional, organism-based; how it was run: as §3
Mus musculus [36] = experiment: Tested for the ratio of treated and control against solid tumor murine P388 Pt-resistant leukemia 3.7 mg/kg per injection; T/C; type: functional, organism-based; how it was run: as §4
Mus musculus [37] = experiment: Tested for the ratio of treated and control against solid tumor murine P388 leukemia 3.7 mg/kg per injection in experiment 2; T/C; type: functional, organism-based; how it was run: as §4

CISPLATIN
ID50 (L1210 [1]): 0.52 µg/mL | ID50 (L1210 [2]): 4.11 µg/mL | Weight change (L1210 [3]): 0.5 g | MLS (L1210 [4]): 11 days | Survivors (L1210 [5]): 1 | Weight change (L1210 [6]): -3.7 g | ID50 (L1210 [7]): 7.84 µg/mL | MLS (L1210 [8]): 18.5 days | MLS (L1210 [9]): 16 days | ID50 (L1210 [10]): 0.375 µg/mL | Ratio (L1210 [11]): 175% | MLS (Mus musculus [12]): 18 days | Survivors (Mus musculus [13]): 0 | Weight change (Mus musculus [14]): -5.9 g | Weight change (Mus musculus [15]): -5.5 g | MLS (Mus musculus [16]): 19.3 days | MLS (Mus musculus [17]): 29 days | T/C (Mus musculus [18]): 123% | ID50 (P388 [19]): 10 µg/mL | ID50 (P388 [20]): 0.128 µg/mL

[Pt(cis-1,4-dach)CL2]
ID50 (L1210 [1]): 1.08 µg/mL | ID50 (L1210 [2]): 0.663 µg/mL | MLS (L1210 [21]): 15 days | Weight change (L1210 [22]): 1.9 g | Weight change (L1210 [23]): -1.9 g | ID50 (L1210 [7]): 1.21 µg/mL | MLS (L1210 [24]): 22.5 days | MLS (L1210 [25]): 21.5 days | ID50 (L1210 [10]): 0.248 µg/mL | Ratio (L1210 [26]): 154% | Ratio (L1210 [27]): 146% | Ratio (L1210 [28]): 229% | 60-day survivors (Mus musculus [29]): 0 | T-C (Mus musculus [30]): 13.5 days | T-C (Mus musculus [31]): 3.8 days | Weight change (Mus musculus [32]): -2.6 g | Weight change (Mus musculus [33]): -0.1 g | Survivors (Mus musculus [34]): 21 days | Survivors (Mus musculus [35]): 0 | T/C (Mus musculus [36]): 177% | T/C (Mus musculus [37]): 234% | ID50 (P388 [19]): 1.43 µg/mL | ID50 (P388 [20]): 0.047 µg/mL
